How the values were obtained:
Assay type in all cases: functional, cell-based
SF-268 = experiment: Cytotoxicity against human SF268 cells by resazurin dye based Alamar blue assay
Summary of the method: (§1)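 Resazurin-based colorimetric (Alamar Blue) read-out of in vitro cytotoxicity in human cancer lines: NCI-H460 non-small-cell lung, SF-268 CNS glioma, MCF-7 breast, PC-3M metastatic prostate adenocarcinoma, MDA-MB-231 breast adenocarcinoma. Doxorubicin served as positive control and DMSO as negative control. Run in triplicate. Compounds tested up to 5.0 μM; IC50 values derived.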

PC-3M = experiment: Cytotoxicity against human PC3M cells by resazurin dye based Alamar blue assay; summary of the method: as §1
MDA-MB-231 = experiment: Cytotoxicity against human MDA-MB-231 cells by resazurin dye based Alamar blue assay; summary of the method: as §1
NCI-H460 = experiment: Cytotoxicity against human NCI-H460 cells by resazurin dye based Alamar blue assay; summary of the method: as §1
MCF7 = experiment: Cytotoxicity against human MCF7 cells by resazurin dye based Alamar blue assay; summary of the method: as §1

In the case of `COc1cc(O)c2c(c1)C(=O)c1cocc1C2=O` [MONOSPORASCONE], the IC50 (SF-268) is reported as greater than 5 µM, the IC50 (PC-3M) is reported as greater than 5 µM and the IC50 (MDA-MB-231) is reported as 3.8 µM. The IC50 (NCI-H460) was greater than 5 µM and the IC50 (MCF7) was greater than 5 µM.
For `COc1cc(O)c2c(c1)C(=O)C(C)=CC2=O`, the IC50 (SF-268) was greater than 5 µM, the IC50 (PC-3M) was 4.9 µM and the IC50 (MDA-MB-231) was 1.2 µM. The IC50 (NCI-H460) was greater than 5 µM and the IC50 (MCF7) was 3.1 µM.
For `COc1cccc2c1C(=O)c1c(O)c3c(c(O)c1C2=O)C[C@@](O)(C(=O)CO)C[C@@H]3O[C@H]1C[C@H](N)[C@H](O)[C@H](C)O1` [DOXORUBICIN], the IC50 (PC-3M) was 0.2 µM, the IC50 (MDA-MB-231) was 0.6 µM and the IC50 (NCI-H460) was 0.4 µM.

From ChEMBL document CHEMBL4251658, “Cytotoxic and Noncytotoxic Metabolites from Teratosphaeria sp. FL2137, a Fungus Associated with Pinus clausa” (J Nat Prod, 2018)
